Bioassay records deposited in PubChem by several laboratories.
PKD1 kinase inh: PKD1 (human) kinase inhibition | Q15139 | PKD1 kinase fluorescence polarization assay | inhibition, % (no concentration beside the values) | 200,000 compounds, 0.056% hits | AID 797; in the data active = inhibition above about 50%
Target sequence (Q15139 whole entry, looked up): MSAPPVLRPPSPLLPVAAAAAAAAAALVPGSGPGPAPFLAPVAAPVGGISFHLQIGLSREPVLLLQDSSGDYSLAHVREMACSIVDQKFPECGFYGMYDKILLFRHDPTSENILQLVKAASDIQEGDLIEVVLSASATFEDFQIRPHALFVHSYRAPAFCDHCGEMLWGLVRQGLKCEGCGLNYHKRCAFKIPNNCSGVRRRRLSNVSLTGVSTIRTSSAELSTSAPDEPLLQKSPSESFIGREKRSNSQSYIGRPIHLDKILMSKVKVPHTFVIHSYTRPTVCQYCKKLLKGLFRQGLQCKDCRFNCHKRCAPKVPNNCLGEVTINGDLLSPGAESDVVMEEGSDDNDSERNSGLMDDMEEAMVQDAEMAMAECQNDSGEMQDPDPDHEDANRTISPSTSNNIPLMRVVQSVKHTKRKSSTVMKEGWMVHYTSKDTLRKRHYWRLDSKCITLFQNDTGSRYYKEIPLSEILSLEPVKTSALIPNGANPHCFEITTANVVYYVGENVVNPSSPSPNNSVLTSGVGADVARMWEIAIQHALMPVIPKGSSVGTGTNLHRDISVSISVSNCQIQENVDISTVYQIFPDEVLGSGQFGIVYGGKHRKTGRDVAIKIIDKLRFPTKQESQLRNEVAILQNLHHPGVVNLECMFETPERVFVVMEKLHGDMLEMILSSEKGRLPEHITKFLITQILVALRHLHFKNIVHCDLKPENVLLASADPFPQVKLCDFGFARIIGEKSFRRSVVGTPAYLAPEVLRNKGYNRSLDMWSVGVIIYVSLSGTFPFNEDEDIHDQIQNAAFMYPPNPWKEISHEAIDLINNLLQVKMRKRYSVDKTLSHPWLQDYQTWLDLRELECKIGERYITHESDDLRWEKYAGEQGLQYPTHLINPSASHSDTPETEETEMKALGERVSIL
DTT redox prof: compounds producing H2O2 with reducing agent – biochemical, NIH compound library profiling, artefact control for MLSCN library redox annotation, primary screen; DTT-dependent redox cycling H2O2, phenol red/HRP absorbance; 100% = 100 µM peroxide control, 0% = buffer; activation, % at 10 µM; 200,000 compounds, 0.03% hits;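 active = activation of at least 50% relative to the plate's high and low controls in the primary single-dose screen; inactive = activation below 50%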;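 note: compound incubated with DTT at 0.8 mM final as the reducing agent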
Arbovirus anti: arbovirus infection inhibition. AID 1251. 200,000 compounds, 0.37% hits. arbovirus infection cell-based antiviral screen. inhibition, % at 10 µM; in the data active = inhibition above about 30%
RBBP9 inhibitor: blocks human serine hydrolase RBBP9; recombinant RBBP9, FP-Rh probe fluorescence polarization; inhibition, % at 7.94 µM; 220,000 compounds, 0.2% hits;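 active = inhibition above the campaign mean of all tested compounds plus 3 SD, cut at about 14% in these data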;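 note: plate controls were DMSO wells with RBBP9 for no effect and wells lacking RBBP9 protein for full effect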
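Measured by – fluorescence polarization · Test system – RBBP9 protein · Input – 2.5 µM RBBP9 dispensing solution, before mixing · Measure – percent inhibition from mP, scaled between DMSO and no-protein wells · Benchmarks – DMSO-treated enzyme wells and wells lacking RBBP9 · Times – preincubation 30 min plus labeling 45 min at 25 °C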
Wee1 stabilizer: blocks degradation of human Wee1 kinase. 220,000 compounds, 1.2% hits. HeLa Luc-Wee1K328M stability, luciferase luminescence; 100% = proteasome inhibitor MG132 effect. P30291. AID 1321. reporter increase, % at 5 µM;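 active = activation above the mean of all tested compounds plus 3 SD, set per screening run, cut at about 8.8% in these data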;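 note: cells exposed to compound for 20 h before luminescence read; 0% = DMSO alone and 100% = MG132 at 30 µM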
p97 inhibitor: human p97 ATPase inhibition; P55072; recombinant p97 ATPase, Kinase-Glo ATP luminescence, 3 h; 220,000 compounds, 0.42% hits; inhibition, % at 8 µM; in the data active = inhibition above about 15%;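 note: 0% = DMSO vehicle and 100% = wells lacking enzyme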
* = called active by the depositor. The list is not random: actives were taken first. Their share in the collection is about 2.2%.

`Cc1cccc(OCCCC(=O)N2CCCc3ccccc32)c1C` gave PKD1 kinase inh 6, DTT redox prof 0, Arbovirus anti -6, RBBP9 inhibitor -9, Wee1 stabilizer 0 and p97 inhibitor -1.
Cc1cc(N=Cc2c(O)ccc3ccccc23)no1 was read as PKD1 kinase inh -6, DTT redox prof 0, Arbovirus anti 3, RBBP9 inhibitor -4, Wee1 stabilizer -1 and p97 inhibitor -5.
For CN1C(=O)CC(Sc2ccccc2C(=O)O)C1=O (stereo unspecified) the results were PKD1 kinase inh -13, DTT redox prof 0, Arbovirus anti 5, RBBP9 inhibitor -9, Wee1 stabilizer 10* and p97 inhibitor -8.
COc1ccccc1OCCn1c(=O)oc2ccc(C)cc21 was read as PKD1 kinase inh -5, DTT redox prof 1, Arbovirus anti 23, RBBP9 inhibitor -6, Wee1 stabilizer 1 and p97 inhibitor 2.
Screening CCOC(=O)CNC(=O)CSc1cc(C)nc2ccc(OC)cc12 returned PKD1 kinase inh -3, DTT redox prof 0, Arbovirus anti 1, RBBP9 inhibitor -10, Wee1 stabilizer 1 and p97 inhibitor 2.
`CCO[C@H]1OC(C(N)=O)=C[C@@H](c2coc3ccccc3c2=O)[C@@H]1CCCO` gave PKD1 kinase inh -6, DTT redox prof 0, Arbovirus anti 0, RBBP9 inhibitor -3, Wee1 stabilizer 9.2* and p97 inhibitor 2.
Screening O=C(Cc1c2ccccc2nc2ccccc12)c1ccccc1 returned PKD1 kinase inh -1, DTT redox prof 0, Arbovirus anti -7, RBBP9 inhibitor -9, Wee1 stabilizer -1 and p97 inhibitor 2.
For CC(C)CN(CCCNC(=O)CN1C(=O)COc2ccc(S(=O)(=O)N3CCCC3)cc21)CC(C)C the results were PKD1 kinase inh -5, DTT redox prof -1, Arbovirus anti -3, RBBP9 inhibitor -6, Wee1 stabilizer -1 and p97 inhibitor -5.
`O=C(Nc1ncc(Cc2ccccc2)s1)c1cccs1` gave PKD1 kinase inh -6, DTT redox prof 0, Arbovirus anti -13, RBBP9 inhibitor -15, Wee1 stabilizer 9.0* and p97 inhibitor 3.
`CC(=O)Nc1sc(N/N=C\c2cccc(Cl)c2)nc1-c1cccs1` gave PKD1 kinase inh 0, DTT redox prof 1, Arbovirus anti -18, RBBP9 inhibitor -4, Wee1 stabilizer -1 and p97 inhibitor 9.
For Cc1nc2c(C(=O)NCCc3ccccc3Cl)c[nH]n2c(=O)c1Cl the results were PKD1 kinase inh -20, DTT redox prof 0, Arbovirus anti 60*, RBBP9 inhibitor 1, Wee1 stabilizer -1 and p97 inhibitor 1.
O=C(CN1CCCCCCC1)N/N=C/c1ccc(F)cc1F was read as PKD1 kinase inh -2, DTT redox prof 0, Arbovirus anti -2, RBBP9 inhibitor -4, Wee1 stabilizer 9.6* and p97 inhibitor 3.
For Cc1cc(-c2csc(NC(=O)c3ccc(=O)[nH]c3)n2)c(C)n1Cc1ccco1 the results were RBBP9 inhibitor 3, Wee1 stabilizer -3 and p97 inhibitor 51*.
For CC(=O)c1cc2c(cc1NC(=O)CSc1nc3ccccc3[nH]1)OCO2 the results were PKD1 kinase inh 3, DTT redox prof 0, Arbovirus anti 7, RBBP9 inhibitor -2, Wee1 stabilizer 9.8* and p97 inhibitor -3.
CCn1c(COc2ccccc2OC)nnc1SCC#N was read as PKD1 kinase inh 5, DTT redox prof 0, Arbovirus anti 1, RBBP9 inhibitor -5, Wee1 stabilizer 10* and p97 inhibitor -2.
`O=C(NCCc1nc2ccccc2[nH]1)/C(=C/c1ccc2c(c1)OCO2)NC(=O)c1ccc(Cl)cc1Cl` gave PKD1 kinase inh -13, DTT redox prof 0, Arbovirus anti -32, RBBP9 inhibitor -9, Wee1 stabilizer 0 and p97 inhibitor -2.
`Cc1c(N2C(=O)c3ccc(F)cc3C2=O)c(=O)n(-c2ccccc2)n1C` gave PKD1 kinase inh -4, DTT redox prof 3, Arbovirus anti 2, RBBP9 inhibitor 5, Wee1 stabilizer 9.6* and p97 inhibitor 2.
`Oc1cccc(-c2nc3ccc4ccccc4c3c3c2CCC3)c1` gave PKD1 kinase inh -2, DTT redox prof 0, Arbovirus anti -38, RBBP9 inhibitor -25, Wee1 stabilizer 9.1* and p97 inhibitor 2.
For CC1=C(C(=O)N(C)C)C(c2ccc(C)s2)NC(=S)N1 (stereo unspecified) the results were PKD1 kinase inh 2, DTT redox prof -1, Arbovirus anti 5, RBBP9 inhibitor -3, Wee1 stabilizer 2 and p97 inhibitor 1.
Screening CCN(CC)C(=O)Cn1c(=O)n(CCCC(=O)NCc2ccccc2)c(=O)c2sccc21 returned PKD1 kinase inh -6, DTT redox prof 0, Arbovirus anti -7, RBBP9 inhibitor 3, Wee1 stabilizer -1 and p97 inhibitor 4.
Screening CC(C)Oc1cccc(C(=O)NC(=S)Nc2ccccc2)c1 returned PKD1 kinase inh -1, DTT redox prof 0, Arbovirus anti 36*, RBBP9 inhibitor 0, Wee1 stabilizer 1 and p97 inhibitor 0.
CC(C)Nc1nc(SC(C)C(=O)Nc2ccccc2)nc(N(C)C)n1 (stereo unspecified) was read as PKD1 kinase inh 12, DTT redox prof 0, Arbovirus anti 9, RBBP9 inhibitor -1, Wee1 stabilizer 10* and p97 inhibitor 0.
Screening CCCCCNc1nc2ccccc2nc1NS(=O)(=O)c1cccs1 returned PKD1 kinase inh -8, DTT redox prof 0, Arbovirus anti 32*, RBBP9 inhibitor -5, Wee1 stabilizer 4 and p97 inhibitor 0.
COc1cc(/C=C2\SC(c3ccc(C)cc3)=NC2=O)ccc1O was read as PKD1 kinase inh -11, DTT redox prof 0, Arbovirus anti -8, RBBP9 inhibitor -4, Wee1 stabilizer 1 and p97 inhibitor 5.
CC1CCC2C(=O)N(c3ccccc3OC(=O)c3ccccc3F)C(=O)C2C1 (stereo unspecified) was read as PKD1 kinase inh -7, DTT redox prof -2, Arbovirus anti 8, RBBP9 inhibitor -12, Wee1 stabilizer 9.5* and p97 inhibitor -10.
Screening CNc1ncc(C(=O)c2ccc(Cl)cc2)s1 returned PKD1 kinase inh -14, DTT redox prof -3, Arbovirus anti -7, RBBP9 inhibitor -10, Wee1 stabilizer 9.6* and p97 inhibitor -3.
`CCOC(=O)CNC(=S)N(CCCN1CCCCC1)Cc1cccs1` gave PKD1 kinase inh -2, DTT redox prof -1, Arbovirus anti 7, RBBP9 inhibitor 2, Wee1 stabilizer 9.8* and p97 inhibitor 3.
For CCOC(=O)c1sc2nc(-c3cccnc3)ccc2c1N the results were PKD1 kinase inh -4, DTT redox prof 0, Arbovirus anti -18, RBBP9 inhibitor 2, Wee1 stabilizer 9.3* and p97 inhibitor 5.
